Legend:
[1] = cited from earlier work
HeLa cells = assay: cellular platinum uptake by GFAAS; format: cell-based, human; details: 10 µM, 4 h exposure
Procedure, shortened: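 HeLa cells were seeded at 3×10⁵ cells/well, grown 48 h, then exposed to test compound (10 µM final) for 4 h. Cell-free medium wells served as blanks for nonspecific Pt adsorption, and parallel wells were trypsinised and counted with trypan blue. Wells were washed twice with pH 7.4 PBS and digested in hot (≈90 °C) concentrated nitric acid for 2 h. Pt was measured by GFAAS, blank-subtracted and normalised per cell; errors were derived by error propagation.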

[2] = tested on: U2OS (human osteosarcoma); assay: MTT cytotoxicity assay, U2OS; format: cell-based; details: read-out: IC50 U2OS, 72 h continuous treatment
Procedure, shortened: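 Cells were grown as adherent monolayers in DMEM with 10% FBS and 1% penicillin/streptomycin at 37 °C, humidified 5% CO₂. 2000 cells/well were seeded and left for 24 h. Medium was replaced with test compound dilutions from 1–3 mM aqueous stocks for 72 h. MTT (0.8 mg/mL in DMEM) was added for 4 h, and formazan was dissolved in DMSO with 10% pH 10.5 glycine buffer. A555 was normalised to Pt-free controls and IC50 interpolated from % viability curves. Values are means of ≥3 independent experiments, each with six replicates per concentration; errors are standard deviations.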

[3] = tested on: nuclear DNA of HeLa cells; assay: intracellular DNA platination by GFAAS; format: cell-based, human; details: 100 µM for 4 h, then 16 h in platinum-free medium
Procedure, shortened: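 Five million HeLa cells were seeded, treated next day, and floating plus attached cells were pooled (trypsin), pelleted at 4 °C and washed with ice-cold PBS. Cells were lysed in DNAzol with 100 µg/mL RNase A. DNA was ethanol-precipitated, redissolved in 8 mM NaOH and quantified by UV-visible spectroscopy, and Pt was measured by GFAAS (pmol Pt/µg DNA). Values are means ± SD of ≥3 experiments.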

N.N.O=C([O-])C1(C(=O)[O-])CCC1.[Pt+2] [carboplatin]
stability in water [1]: stable for up 60 d

N.N.[Cl][Pt][Cl] [cisplatin, cis-diamminedichloroplatinum(II)]
HeLa Cellular Uptake (HeLa cells): 14 ± 2 ng Pt/10^6 cells | IC50 [2]: 5 ± 2 µM | Pt/DNA [3]: 1.58 ± 0.97 pmol/µg

Source: publication PMC3375352 (Journal of Medicinal Chemistry, 2012)
